Measurements as given in ChEMBL document CHEMBL1121400, “Quantitative structure--activity correlations of rifamycins as inhibitors of viral RNA-directed DNA polymerase and mammalian alpha and beta DNA polymerases” (J Med Chem, 1980).

Tests used:
[1] = Partition coefficient (logP); conditions: octanol/water, logP
[2] = Ability to inhibit mouse alpha DNA polymerase
How it was run: (§1)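 Enzyme in 50% glycerol, 1 mM dithiothreitol, 0.5 M KCl and 50 mM Tris-HCl pH 7.5 was premixed with inhibitor in 100% Me2SO and held on ice 10 min. Cocktail (MnCl2, KCl, NaF, BSA, [3H]dGTP, poly(2'-O-methylcytidylic acid)·d(pG)12-18) was then added. Incubation was 45 min at 37 °C.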

[3] = The logarithm of the reciprocal of the concentration which produces 50% inhibition of mammalian alpha DNA polymerase.
How it was run: (§2)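 Mammalian α or β DNA polymerase in 100 µL reaction: enzyme in 50% glycerol, 1 mM DTT, 0.5 M KCl, Tris-HCl pH 7.5; Me2SO compound; cocktail with MnCl2, NaF, [3H]dGTP, poly(2'-O-methylC)·d(pG)12-18 template. Compound added first, then enzyme, then cocktail; 45 min at 37 °C. Product radioactivity, background-corrected against Me2SO controls; 50% concentration from triplicate five-dose curves, 10^-3–10^-7 M, expressed as log(1/C).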

DNA polymerase beta = DNA polymerase beta (Mus musculus, UniProt Q8K409); assay: Ability to inhibit mouse beta DNA polymerase; how it was run: as §1
Gag-Pol polyprotein = Gag-Pol polyprotein (Woolly monkey sarcoma virus, UniProt P03359); assay: Ability to inhibit simian sarcoma virus reverse transcriptase
How it was run: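 Purified SSV-1 RNA-dependent DNA polymerase from 71 AP1 culture fluids, in 20% glycerol, 1 mM dithiothreitol, 1 mg/mL BSA and 50 mM Tris-HCl pH 7.5, was held 10 min on ice with inhibitor in Me2SO. Mn2+/[3H]dGTP cocktail with poly(2'-O-methylcytidylic acid)·d(pG)12-18 template was added, then 45 min at 37 °C. Background-corrected triplicate dose series; the 50% inhibition concentration was extrapolated.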

[4] = biological target: Gag-Pol polyprotein (Woolly monkey sarcoma virus) (UniProt P03359); assay: Inhibition of simian sarcoma virus reverse transcriptase
How it was run: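 SSV-1 RNA-dependent DNA polymerase purified from tissue culture fluid of 71 AP1 cells. 50 µL reaction containing 20% glycerol, 1 mM DTT, BSA, Tris-HCl pH 7.5, MnCl2, KCl, NaF, [3H]dGTP and poly(2'-O-methylC)·d(pG)12-18. Compound in Me2SO is mixed with enzyme on ice for 10 min before the cocktail is added, then incubated 45 min at 37 °C. Radioactivity in product; 50% inhibitory concentration from triplicate dose–response curves spanning 10^-3 to 10^-7 M.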

[5] = biological target: DNA polymerase beta (Mus musculus) (UniProt Q8K409); assay: The logarithm of the reciprocal of the concentration which produces 50% inhibition of mammalian beta DNA polymerase.; how it was run: as §2

Sequence of Gag-Pol polyprotein (Woolly monkey sarcoma virus) (P03359 whole entry): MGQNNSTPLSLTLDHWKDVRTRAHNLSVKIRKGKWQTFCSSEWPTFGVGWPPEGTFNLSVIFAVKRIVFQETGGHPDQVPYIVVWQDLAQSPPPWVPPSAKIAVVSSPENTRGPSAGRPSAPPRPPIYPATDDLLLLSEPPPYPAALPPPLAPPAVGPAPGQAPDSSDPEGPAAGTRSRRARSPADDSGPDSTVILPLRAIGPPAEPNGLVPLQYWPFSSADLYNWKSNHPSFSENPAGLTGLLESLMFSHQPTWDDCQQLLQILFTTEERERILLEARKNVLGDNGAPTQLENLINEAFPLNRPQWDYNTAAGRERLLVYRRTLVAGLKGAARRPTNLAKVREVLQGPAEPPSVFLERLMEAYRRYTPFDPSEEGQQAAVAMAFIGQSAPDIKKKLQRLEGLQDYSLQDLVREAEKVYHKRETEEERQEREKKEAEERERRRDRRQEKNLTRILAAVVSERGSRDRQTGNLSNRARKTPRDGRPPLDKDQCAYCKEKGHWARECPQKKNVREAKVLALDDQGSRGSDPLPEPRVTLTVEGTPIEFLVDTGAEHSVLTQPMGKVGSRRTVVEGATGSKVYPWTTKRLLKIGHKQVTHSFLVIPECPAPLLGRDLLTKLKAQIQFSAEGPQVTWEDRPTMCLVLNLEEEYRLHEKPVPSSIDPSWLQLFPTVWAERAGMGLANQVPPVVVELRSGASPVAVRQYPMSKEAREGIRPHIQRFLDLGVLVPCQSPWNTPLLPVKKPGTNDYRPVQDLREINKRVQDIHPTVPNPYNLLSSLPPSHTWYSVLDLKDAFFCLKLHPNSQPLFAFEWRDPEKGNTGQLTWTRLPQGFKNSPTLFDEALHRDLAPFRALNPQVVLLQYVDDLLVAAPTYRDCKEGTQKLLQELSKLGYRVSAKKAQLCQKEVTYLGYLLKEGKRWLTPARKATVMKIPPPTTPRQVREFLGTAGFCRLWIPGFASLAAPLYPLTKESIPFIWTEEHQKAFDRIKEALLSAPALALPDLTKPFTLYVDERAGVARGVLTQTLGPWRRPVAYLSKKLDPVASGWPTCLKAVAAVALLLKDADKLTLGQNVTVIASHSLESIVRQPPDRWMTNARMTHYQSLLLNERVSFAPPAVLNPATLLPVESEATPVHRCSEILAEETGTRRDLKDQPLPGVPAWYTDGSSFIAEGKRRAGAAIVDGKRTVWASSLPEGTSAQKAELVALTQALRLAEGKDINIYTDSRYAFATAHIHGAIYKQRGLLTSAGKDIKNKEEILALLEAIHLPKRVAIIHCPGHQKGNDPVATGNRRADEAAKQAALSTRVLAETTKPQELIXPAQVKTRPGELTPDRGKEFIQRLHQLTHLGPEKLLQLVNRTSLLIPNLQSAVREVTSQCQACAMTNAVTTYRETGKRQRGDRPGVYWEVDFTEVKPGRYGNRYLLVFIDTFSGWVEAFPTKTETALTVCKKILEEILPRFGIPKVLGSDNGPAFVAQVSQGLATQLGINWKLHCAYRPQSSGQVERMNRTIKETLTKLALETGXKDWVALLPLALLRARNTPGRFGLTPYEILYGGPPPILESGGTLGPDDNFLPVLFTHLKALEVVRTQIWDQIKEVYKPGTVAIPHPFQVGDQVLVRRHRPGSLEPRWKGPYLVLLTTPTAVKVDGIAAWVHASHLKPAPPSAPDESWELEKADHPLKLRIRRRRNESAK
Sequence of Gag-Pol polyprotein (P03359 642-1310 limits assumed): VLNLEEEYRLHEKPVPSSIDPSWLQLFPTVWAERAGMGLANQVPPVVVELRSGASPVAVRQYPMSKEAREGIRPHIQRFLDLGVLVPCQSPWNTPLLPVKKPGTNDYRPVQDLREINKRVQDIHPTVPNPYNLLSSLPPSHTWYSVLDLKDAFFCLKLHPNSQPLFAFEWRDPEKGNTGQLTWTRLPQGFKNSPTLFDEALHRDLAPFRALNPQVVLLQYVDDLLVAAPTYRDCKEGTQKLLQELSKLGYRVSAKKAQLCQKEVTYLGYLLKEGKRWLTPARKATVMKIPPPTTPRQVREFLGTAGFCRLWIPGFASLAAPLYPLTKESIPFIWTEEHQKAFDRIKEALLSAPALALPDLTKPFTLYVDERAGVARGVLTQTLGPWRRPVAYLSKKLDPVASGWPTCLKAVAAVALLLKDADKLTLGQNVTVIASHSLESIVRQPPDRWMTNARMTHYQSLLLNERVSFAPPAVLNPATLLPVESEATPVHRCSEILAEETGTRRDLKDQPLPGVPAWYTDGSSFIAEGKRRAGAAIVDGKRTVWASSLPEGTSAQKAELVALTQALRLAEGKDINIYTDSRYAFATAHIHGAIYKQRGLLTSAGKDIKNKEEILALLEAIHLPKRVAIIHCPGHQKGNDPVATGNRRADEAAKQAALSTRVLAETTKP

| logP [1] | IC50 [2] [M l-1] | Log 1/C [3] | IC50 (DNA polymerase beta; read-out: IC50) [µM] | IC50 (Gag-Pol polyprotein; read-out: IC50) [µM] | Log 1/C [4] | Log 1/C [5] | IC50 (DNA polymerase beta) [M l-1] | IC50 (Gag-Pol polyprotein) [M l-1] | Structure (SMILES) |
| --- | --- | --- | --- | --- | --- | --- | --- | --- | --- |
| 3.85 | 0.00006500000000000002 | 4.19 | 45 | 13.5 | 4.87 | 4.35 |  |  | CCCN(CCC)/N=C/c1cc2c3c4c(C)c(O)c2c(O)c1NC(=O)/C(C)=C\C=C\C(C)C(O)C(C)C(O)C(C)C(OC(C)=O)C(C)C(OC)/C=C/OC(C)(O4)C3=O (stereo not given) |
| 3.71 | 0.000047 | 4.33 | 22 | 16 | 4.8 | 4.66 |  |  | COC1/C=C/OC2(C)Oc3c(C)c(O)c4c(O)c(c(/C=N/N5C(C)CN(Cc6ccc(C#N)cc6)CC5C)cc4c3C2=O)NC(=O)/C(C)=C\C=C\C(C)C(O)C(C)C(O)C(C)C(OC(C)=O)C1C (stereo not given) |
| 4.83 | 0.000034 | 4.46 | 6.6 | 5.6 | 5.25 | 5.18 |  |  | COC1/C=C/OC2(C)Oc3c(C)c(O)c4c(O)c(c(/C=N/OCCCc5ccccc5)cc4c3C2=O)NC(=O)/C(C)=C\C=C\C(C)C(O)C(C)C(O)C(C)C(OC(C)=O)C1C (stereo not given) |
| 0.78 | 0.00076 | 3.12 |  |  | 3.43 | 2.96 | 0.0011 | 0.00037 | COC1/C=C/OC2(C)Oc3c(C)c(O)c4c(O)c(ccc4c3C2=O)NC(=O)/C(C)=C\C=C\C(C)C(O)C(C)C(O)C(C)C(OC(C)=O)C1C (stereo not given) |
| 5.2 | 0.000015 | 4.94 | 13 | 1 | 6 | 4.89 |  |  | CCCCCCCCO/N=C/c1cc2c3c4c(C)c(O)c2c(O)c1NC(=O)/C(C)=C\C=C\C(C)C(O)C(C)C(O)C(C)C(OC(C)=O)C(C)C(OC)/C=C/OC(C)(O4)C3=O (stereo not given) |
| 0.13 | 0.000102 | 2.99 |  | 17 | 2.99 | 2.99 | 0.000104 |  | COC1/C=C/OC2(C)Oc3c(C)c(O)c4c(O)c(c(C=O)cc4c3C2=O)NC(=O)/C(C)=C\C=C\C(C)C(O)C(C)C(O)C(C)C(OC(C)=O)C1C (stereo not given) |
| 4.96 | 0.000024 | 4.62 | 10 | 2.5 | 5.6 | 5 |  |  | COC1/C=C/OC2(C)Oc3c(C)c(O)c4c(O)c(c(/C=N/OC(c5ccccc5)c5ccccc5)cc4c3C2=O)NC(=O)/C(C)=C\C=C\C(C)C(O)C(C)C(O)C(C)C(OC(C)=O)C1C (stereo not given) |
| 0.11 | 0.00023 | 2.64 |  | 13 | 2.64 | 2.64 | 0.00037 |  | COC1/C=C/OC2(C)Oc3c(C)c(O)c4c(O)c(c(O)cc4c3C2=O)NC(=O)/C(C)=C\C=C\C(C)C(O)C(C)C(O)C(C)C(OC(C)=O)C1C (stereo not given) |
|  |  | 4.62 |  |  | 5.49 | 5.13 |  |  | CCCCCCCCN(CCCCCCCC)/N=C/c1cc2c3c4c(C)c(O)c2c(O)c1NC(=O)/C(C)=C\C=C\C(C)C(O)C(C)C(O)C(C)C(OC(C)=O)C(C)C(OC)/C=C/OC(C)(O4)C3=O (stereo in doubt; 8) |
|  |  | 4.62 |  |  | 5.48 | 4.72 |  |  | COC1/C=C/OC2(C)Oc3c(C)c(O)c4c(O)c(c(/C=N/N5CCCCCCCCCCCC5)cc4c3C2=O)NC(=O)/C(C)=C\C=C\C(C)C(O)C(C)C(O)C(C)C(OC(C)=O)C1C (stereo in doubt; 17) |
|  |  | 4.6 |  |  | 5.19 | 4.66 |  |  | COC1/C=C/OC2(C)Oc3c(C)c(O)c4c(O)c(c(/C=N/N5CCCCCCCCCCCCCCC5)cc4c3C2=O)NC(=O)/C(C)=C\C=C\C(C)C(O)C(C)C(O)C(C)C(OC(C)=O)C1C (stereo in doubt; 18) |
